Test results from publication PMC5470083 (Molecular imaging, 2016).
Like-named read-outs stand apart in the source and are kept apart here.

Key:
tau (NFTs) [1] = molecular target: T1, tau (NFTs) (Homo sapiens, UniProt P10636); format: binding; settings: 1 µmol/L compound, human AD slices, n = 3
Target sequence in this assay (P10636 623-708 limits assumed): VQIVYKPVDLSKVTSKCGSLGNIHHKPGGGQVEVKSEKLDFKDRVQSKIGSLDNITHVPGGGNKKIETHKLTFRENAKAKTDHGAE

PHF tau = PHF tau (Homo sapiens, UniProt P10636); format: binding
amyloid plaques = amyloid plaques (Homo sapiens, UniProt P05067); format: binding
Aβ = Aβ (Homo sapiens, UniProt P05067); test: In vitro autoradiography binding inhibition of [11C]PiB on human AD brain slices; settings: for % Block ± SD of tracer binding: 1 µmol/L compound, tracer 13 nmol/L [11C]PiB, human AD slices, n = 3
Sequence of Aβ (P05067 672-711 limits assumed): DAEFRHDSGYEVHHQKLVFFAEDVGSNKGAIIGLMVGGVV

tau (NFTs) [2] = molecular target: T1, tau (NFTs); format: binding
Target sequence in this assay (P10636 623-695 limits assumed): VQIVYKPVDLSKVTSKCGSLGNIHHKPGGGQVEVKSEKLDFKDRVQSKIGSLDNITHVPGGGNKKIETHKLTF

NFTs = settings: autoradiography on human AD brain tissue sections; ref [8],[11]; cited from earlier work
[3] = Plasma radiometabolite analysis; format: in vivo, mouse; settings: normal mice
In short: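 NMRI mice under isoflurane (2.5% in O2) received about 3.7 MBq of 18F-labelled tracer via a lateral tail vein. They were decapitated at 2, 10, 30 or 60 min PI (n = 3/time point). EDTA blood was kept on ice and spun at 2330 ×g for 10 min. Plasma (0.5 mL) was spiked with 10 µg authentic unlabelled compound and run on C18 HPLC. Fractions were γ-counted for % intact tracer, reported as mean ± SD.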

[4] = Biodistribution in normal NMRI mice; format: in vivo, mouse; settings: for %ID/g Blood / %ID/g Bone / %ID/g Brain / %ID/g Cerebellum / %ID/g Cerebrum / %ID/g Heart / %ID/g Kidneys / %ID/g Liver / %ID/g Lungs / %ID/g Muscle / %ID/g Pancreas / %ID/g Spleen: iv
In short: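 Healthy male NMRI mice (30-40 g) under 2.5% isoflurane in O2 received about 0.9 MBq of 18F-labelled tracer by tail vein. They were decapitated at 2, 10, 30 and 60 min PI (n = 4/time point). Blood and organs were weighed and γ-counted. Blood, bone and muscle were taken as 7%, 12% and 40% of body mass. Blood clearance was calculated as the 2 min to 60 min activity ratio.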

[5] = Perfused brain radiometabolite analysis; format: in vivo, mouse; settings: normal mice
[6] = read-out: % Block ± SD of tracer binding
[7] = read-out: Inhibition of [11C]PiB binding, summary statements

Sequence of amyloid plaques (P05067 672-711 limits assumed): as the sequence (P05067 672-711 limits assumed) above
Sequence of PHF tau (P10636 623-695 limits assumed): as the sequence (P10636 623-695 limits assumed) above

2-[4-(4-Fluorophenyl)phenyl]-1,3-benzothiazole [TAU3]
% Block ± SD of tracer binding (tau (NFTs) [1]; tracer 10 nmol/L [18F]T808): 29 ± 0.1%

COc1ccc(CCN2CCC(Nc3nc4ccccc4n3Cc3ccc(F)cc3)CC2)cc1 [Astemizole]
Ki (PHF tau): > 4000 nM | Ki (amyloid plaques): > 4400 nM

Cc1c(OCC(F)(F)F)ccnc1C[S+]([O-])c1nc2ccccc2[nH]1 (stereo not shown) [Lansoprazole]
Ki (PHF tau): > 4000 nM | Ki (amyloid plaques): > 4400 nM

[11CH3]Nc1ccc(-c2nc3ccc(O)cc3s2)cc1 [PiB, 2-[4-([^11C]methylamino)phenyl]benzothiazol-6-ol]
Ki (PHF tau): 129 nM | % Block ± SD of tracer binding (Aβ): 57 ± 0.0%

[18F]c1ccc(-c2ccc3c(c2)[nH]c2ccncc23)cn1 [T807, 7-[6-[^18F]fluoropyridin-3-yl]-5H-pyrido-[4,3-b]indole]
Ki (PHF tau): 1.1 nM | Ki (amyloid plaques): 247 nM | % Block ± SD of tracer binding (Aβ): 11 ± 0.1% | inhibition at 1 µM (Aβ; [6]): 11% | inhibition at 1 µM (Aβ; [7]): < 17% | % Block ± SD of tracer binding (tau (NFTs) [2]; 1 µmol/L compound, tracer 28 nmol/L [18F]T807, human AD slices, n = 3): 88 ± 0.0% | inhibition at 1 µM (tau (NFTs) [2]; [6]): 88% | Kd (NFTs): 15 nM | fold higher binding affinity for NFTs over Aβ (NFTs): 25 fold | Mean % ± SD of intact tracer, plasma ([3]; 2 min after injection, n = 3): 99 ± 1% | Mean % ± SD of intact tracer, plasma ([3]; 2 min after injection, n = 3, listed as [^18F]T807): 99% | Mean % ± SD of intact tracer, plasma ([3]; 10 min after injection, n = 3): 84 ± 5% | Mean % ± SD of intact tracer, plasma ([3]; 30 min after injection, n = 3): 60 ± 14% | Mean % ± SD of intact tracer, plasma ([3]; 30 min after injection, n = 3, listed as [^18F]T807): 60% | Mean % ± SD of intact tracer, plasma ([3]; 60 min after injection, n = 3): 45 ± 4% | %ID/g Blood ([4]; blood, 2 min PI): 1.5 ± 0.2 %ID/g | 2/60 min activity ratio Blood (clearance from blood) ([4]; blood, 2 min to 60 min activity ratio): 2.5 | %ID/g Blood ([4]; blood, 10 min PI): 0.7 ± 0.0 %ID/g | %ID/g Blood ([4]; blood, 30 min PI): 0.7 ± 0.1 %ID/g | %ID/g Blood ([4]; blood, 60 min PI): 0.6 ± 0.1 %ID/g | %ID/g Bone ([4]; 2 min PI): 0.1 ± 0.1 %ID/g | %ID/g Bone ([4]; 10 min PI): 1.4 ± 0.2 %ID/g | %ID/g Bone ([4]; 60 min PI): 0.1 ± 0.0 %ID/g | %ID/g Brain ([4]; brain, 2 min PI): 7.5 ± 1.1 %ID/g | 2/60 min activity ratio Brain ([4]; brain, 2 min to 60 min activity ratio): 18.3 | %ID/g Brain ([4]; brain, 10 min PI): 2.6 ± 0.5 %ID/g | %ID/g Brain ([4]; brain, 30 min PI): 0.8 ± 0.4 %ID/g | %ID/g Brain ([4]; brain, 60 min PI): 0.4 ± 0.2 %ID/g | %ID/g Cerebellum ([4]; 2 min PI): 8.5 ± 1.4 %ID/g | %ID/g Cerebellum ([4]; 10 min PI): 2.4 ± 0.5 %ID/g | %ID/g Cerebellum ([4]; 30 min PI): 0.8 ± 0.4 %ID/g | %ID/g Cerebellum ([4]; 60 min PI): 0.4 ± 0.2 %ID/g | %ID/g Cerebrum ([4]; 2 min PI): 7.2 ± 1.0 %ID/g | %ID/g Cerebrum ([4]; 10 min PI): 2.6 ± 0.5 %ID/g | %ID/g Cerebrum ([4]; 30 min PI): 0.8 ± 0.4 %ID/g | %ID/g Cerebrum ([4]; 60 min PI): 0.4 ± 0.2 %ID/g | %ID/g Heart ([4]; 2 min PI): 6.8 ± 0.9 %ID/g | %ID/g Heart ([4]; 10 min PI): 2.1 ± 0.3 %ID/g | %ID/g Heart ([4]; 30 min PI): 1.3 ± 0.3 %ID/g | %ID/g Heart ([4]; 60 min PI): 1.0 ± 0.1 %ID/g | %ID/g Kidneys ([4]; 2 min PI): 35.9 ± 6.2 %ID/g | %ID/g Kidneys ([4]; 10 min PI): 25.6 ± 3.0 %ID/g | %ID/g Kidneys ([4]; 30 min PI): 15.8 ± 5.0 %ID/g | %ID/g Kidneys ([4]; 60 min PI): 13.0 ± 2.6 %ID/g | %ID/g Liver ([4]; 2 min PI): 12.6 ± 2.4 %ID/g | %ID/g Liver ([4]; 10 min PI): 14.6 ± 1.0 %ID/g | %ID/g Liver ([4]; 30 min PI): 20.7 ± 1.8 %ID/g | %ID/g Liver ([4]; 60 min PI): 18.1 ± 2.2 %ID/g | %ID/g Lungs ([4]; 2 min PI): 25.1 ± 11.9 %ID/g | %ID/g Lungs ([4]; 10 min PI): 4.2 ± 1.8 %ID/g | %ID/g Lungs ([4]; 30 min PI): 3.9 ± 1.2 %ID/g | %ID/g Lungs ([4]; 60 min PI): 2.1 ± 0.7 %ID/g | %ID/g Muscle ([4]; 2 min PI): 3.0 ± 1.8 %ID/g | %ID/g Muscle ([4]; 10 min PI): 1.4 ± 0.3 %ID/g | %ID/g Muscle ([4]; 30 min PI): 0.6 ± 0.1 %ID/g | %ID/g Muscle ([4]; 60 min PI): 0.5 ± 0.1 %ID/g | %ID/g Pancreas ([4]; 2 min PI): 4.1 ± 2.2 %ID/g | %ID/g Pancreas ([4]; 10 min PI): 4.7 ± 0.7 %ID/g | %ID/g Pancreas ([4]; 30 min PI): 2.1 ± 0.8 %ID/g | %ID/g Pancreas ([4]; 60 min PI): 1.5 ± 0.6 %ID/g | %ID/g Spleen ([4]; 2 min PI): 15.7 ± 5.1 %ID/g | %ID/g Spleen ([4]; 10 min PI): 13.8 ± 12.5 %ID/g | %ID/g Spleen ([4]; 30 min PI): 3.8 ± 1.3 %ID/g | %ID/g Spleen ([4]; 60 min PI): 3.1 ± 1.7 %ID/g | % Block ± SD of tracer binding (tau (NFTs) [1]; tracer 7 nmol/L [18F]T808): 94 ± 0.0% | Mean % ± SD of intact tracer, perfused brain ([5]; 10 min after injection, n = 3): 100 ± 0% | Mean % ± SD of intact tracer, perfused brain ([5]; 10 min after injection, n = 3, listed as [^18F]T807): ~100% | Mean % ± SD of intact tracer, perfused brain ([5]; 60 min after injection, n = 3): 99 ± 1% | Mean % ± SD of intact tracer, perfused brain ([5]; 60 min after injection, n = 3, listed as [^18F]T807): ~100%

COc1ccc(-c2csc(NN=Cc3ccccc3)n2)cc1 [TAU4, 1-Benzylidene-2-(4-(4-methoxyphenyl)thiazol-2-yl)hydrazine]
Ki (PHF tau): > 4000 nM | Ki (amyloid plaques): > 4400 nM

COc1ccc(-c2csc(NN=Cc3ccccn3)n2)cc1 [TAU5, 2-(4-(4-Methoxyphenyl)thiazol-2-yl)-1-((pyridin-2-yl)methylene)hydrazine]
Ki (PHF tau): > 4000 nM | Ki (amyloid plaques): > 4400 nM

COc1ccc(-c2ccc3c(c2)[nH]c2ccncc23)cn1 [TAU6, 2-Methoxy-5-{5H-pyrido[4,3-b]indol-7-yl}pyridine]
Ki (PHF tau): > 4000 nM | Ki (amyloid plaques): > 4400 nM | inhibition at 1 µM (Aβ; [6]): 0% | inhibition at 1 µM (Aβ; [7]): < 17%

COc1ccc(-c2ccc3c(c2)[nH]c2ccncc23)cc1 [TAU7, 7-(4-Methoxyphenyl)-5H-pyrido[4,3-b]indole]
Ki (PHF tau): 14 nM | Ki (amyloid plaques): 4.9 nM | inhibition at 1 µM (Aβ; [6]): 0%

COC(=O)c1ccc(-c2ccc3c(c2)[nH]c2ccncc23)cn1 [TAU8, Methyl 5-{5H-pyrido[4,3-b]indol-7-yl}pyridine-2-carboxylate]
Ki (PHF tau): > 4000 nM | Ki (amyloid plaques): > 4400 nM | inhibition at 1 µM (Aβ; [6]): 0%

Methyl 2-(4-nitrophenyl)benzo[d]thiazole-6-carboxylate [TAU2]
% Block ± SD of tracer binding (tau (NFTs) [1]; tracer 10 nmol/L [18F]T808): 48 ± 0.0%
